Screens: PubChem BioAssay, The Scripps Research Institute Molecular Screening Center
Most compounds without a hit are left out; they make up all but 1.8% or so of the library.
TCR-CD3 inh – blocks the human TCR-CD3 interaction | TAMRA-labeled TCR probe fluorescence, biochemical | inhibition, % at 9.4 µM | 0.37% of 360,000 active | AID 651800;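 further: recombinant mutant TCR 2C K166C tagged with TAMRA read by polarization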
SIAE inh – inhibitors of human sialic acid acetylesterase SIAE. inhibition, % at 9.66 µM. SIAE FP-Rh probe binding, fluorescence polarization. 0.69% of 370,000 active;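 active means inhibition above a cutoff: mean of compounds within the control limits plus 3 SD of those, cut at about 17% in these data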
DDE Tn7 FP inh – DD(E)-Tn7 binding inhibition, primary FP screen | FP displacement of FITC-Tn7 peptide from fibrin DD(E); 0% = median of compound wells per plate | AID 720508 | inhibition, % at 8.3 µM | P02675 | 0.13% of 370,000 active;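 active means inhibition above the mean of compounds falling within the control limits plus 3 SD of them, cut at about 14% in these data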
Target sequence (P02675 whole entry, looked up): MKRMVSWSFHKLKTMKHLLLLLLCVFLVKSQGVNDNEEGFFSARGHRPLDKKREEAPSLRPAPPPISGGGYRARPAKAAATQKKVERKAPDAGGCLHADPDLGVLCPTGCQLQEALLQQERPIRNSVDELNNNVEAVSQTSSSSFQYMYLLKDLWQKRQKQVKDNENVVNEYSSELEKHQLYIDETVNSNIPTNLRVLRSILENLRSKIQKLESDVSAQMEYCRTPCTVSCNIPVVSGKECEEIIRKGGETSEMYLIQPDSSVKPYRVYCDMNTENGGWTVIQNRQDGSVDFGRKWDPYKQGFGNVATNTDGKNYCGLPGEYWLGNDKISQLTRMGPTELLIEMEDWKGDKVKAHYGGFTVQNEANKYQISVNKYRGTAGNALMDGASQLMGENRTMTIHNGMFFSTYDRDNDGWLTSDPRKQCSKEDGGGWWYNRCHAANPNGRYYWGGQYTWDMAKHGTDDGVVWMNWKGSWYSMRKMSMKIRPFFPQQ
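Test system: human clot-derived fibrin DD(E) complex / Quantity: 2 µM final DD(E) protein / Incubation: 10 min plus 3 h, room temperature / Measured by: fluorescence polarization / Benchmarks: high control of 10 µM Aha-Tn7 peptide / Replicates: singlicate testing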
HTRA1 inh – inhibitors of human serine peptidase HTRA1 | Q92743 | recombinant HTRA1, FP-rhodamine activity-based probe, fluorescence polarization | inhibition, % at 5.96 µM | 0.5% of 340,000 active; in the data active means inhibition above about 36%
DDE Tn6 FP inh – DD(E)-Tn6 binding inhibition, primary FP screen. P02675. Fibrin DD(E) TRITC-Tn6 fluorescence polarization displacement. inhibition, % at 8.3 µM. 0.21% of 370,000 active. AID 720509;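 active means inhibition above a per-campaign cutoff: mean of compounds within control limits plus 3 SD, cut at about 15% in these data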
ABHD4 inh – inhibitors of mouse ABHD4. inhibition, % at 8.92 µM. purified mABHD4, FP-Rh probe fluorescence polarization. 0.54% of 370,000 active;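 active means inhibition exceeding the mean over every tested compound plus 3 SD, cut at about 30% in these data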
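Material: mouse ABHD4 enzyme, wild type; Benchmarks: S159A mutant high control, sample median low control; Buffer or medium: HEPES pH 7.0, NaCl, Pluronic buffer; Signal: fluorescence polarization; Read-out: percent inhibition of probe binding, normalized to plate controls; Timing: pre-incubation 45 min, probe exposure 60 min, at 25 °C; Dosing: 8.92 µM, single dose.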
BSA TAMRA ctr – BSA probe counter-screen for TCR-CD3 inhibitors. TAMRA-labeled BSA probe fluorescence counterscreen. shares compounds with TCR-CD3 inh. 10% of 1,200 active. inhibition, % at 9.4 µM; in the data active means inhibition above about 23%
TCR-CD3 inh conf – TCR-CD3 interaction inhibition, confirmation | inhibition, % at 9.4 µM | TAMRA-labeled TCR probe fluorescence binding assay | shares compounds with TCR-CD3 inh | 48% of 1,200 active
Numbers stand for hits; ! = not confirmed by another sample. Unless noted, no stated cut-off is given here; in the data, active means inhibition above about 19%; inactive means the rest.

For COc1ccc(N=Nc2ccc(N)nc2N)cc1 the results were TCR-CD3 inh inactive, SIAE inh inactive, DDE Tn7 FP inh inactive, HTRA1 inh inactive, DDE Tn6 FP inh inactive and ABHD4 inh inactive.
`CC(=O)c1ccc(NC(=O)CN2C(=O)/C(=C/C(C)=C/c3ccccc3)SC2=S)cc1` gave TCR-CD3 inh 23.8, SIAE inh inactive, DDE Tn7 FP inh inactive, HTRA1 inh inactive, DDE Tn6 FP inh inactive, ABHD4 inh inactive, BSA TAMRA ctr inactive and TCR-CD3 inh conf 49.2.
Screening Oc1c(C=Nc2cccc3cccnc23)sc2ccccc12 returned TCR-CD3 inh 28.5, SIAE inh inactive, DDE Tn7 FP inh inactive, DDE Tn6 FP inh inactive, ABHD4 inh inactive, BSA TAMRA ctr 60.1 and TCR-CD3 inh conf 27.6.
Screening COC(=O)COc1ccc(C(C2C(=O)CC(C)(C)CC2=O)C2C(=O)CC(C)(C)CC2=O)cc1 returned TCR-CD3 inh 20, SIAE inh inactive, DDE Tn7 FP inh inactive, HTRA1 inh inactive, DDE Tn6 FP inh inactive, ABHD4 inh inactive, BSA TAMRA ctr inactive and TCR-CD3 inh conf inactive.
`COc1ccccc1OCC(=O)NNC(=O)CCCC(=O)NNC(=O)COc1ccccc1OC` gave TCR-CD3 inh 26, SIAE inh inactive, DDE Tn7 FP inh inactive, HTRA1 inh inactive, DDE Tn6 FP inh inactive, ABHD4 inh inactive, BSA TAMRA ctr inactive and TCR-CD3 inh conf inactive.
Screening Cc1nc(Cl)c2c(n1)NC1=C(O2)C(=O)CCC1 returned TCR-CD3 inh 37, SIAE inh inactive, DDE Tn7 FP inh inactive, HTRA1 inh inactive, DDE Tn6 FP inh inactive, ABHD4 inh inactive, BSA TAMRA ctr 29 and TCR-CD3 inh conf 30.
For CC(C)(C)c1ccc(C(=O)NNc2cc(N3CCOCC3)nc(N3CCOCC3)n2)cc1 the results were TCR-CD3 inh inactive, SIAE inh inactive, DDE Tn7 FP inh inactive, HTRA1 inh inactive, DDE Tn6 FP inh inactive and ABHD4 inh inactive.
COc1cccc(/C=N/NC(=O)C(=O)N/N=C/c2cccc(OC)c2O)c1O was read as TCR-CD3 inh 21, SIAE inh inactive, DDE Tn7 FP inh inactive, DDE Tn6 FP inh inactive, ABHD4 inh inactive, BSA TAMRA ctr inactive and TCR-CD3 inh conf inactive.
`Cc1c(O)cc2n(c1=O)-c1ccccc1C2(C)C` gave TCR-CD3 inh inactive, SIAE inh inactive, DDE Tn7 FP inh inactive, HTRA1 inh inactive, DDE Tn6 FP inh inactive and ABHD4 inh inactive.
O=C(CCC(=O)c1cccs1)NNC(=O)c1ccccc1O was read as TCR-CD3 inh 48, SIAE inh inactive, DDE Tn7 FP inh inactive, HTRA1 inh inactive, DDE Tn6 FP inh inactive, ABHD4 inh inactive, BSA TAMRA ctr inactive and TCR-CD3 inh conf 28.
Screening CN(C)S(=O)(=O)c1cccc(NC(=O)COC(=O)c2ccc3ccccc3n2)c1 returned TCR-CD3 inh inactive, SIAE inh inactive, DDE Tn7 FP inh inactive, HTRA1 inh inactive, DDE Tn6 FP inh inactive and ABHD4 inh inactive.
Screening CN(C)S(=O)(=O)c1cccc(NC(=O)COC(=O)c2cc(-c3cccc(Br)c3)nc3ccccc23)c1 returned TCR-CD3 inh 83, SIAE inh inactive, DDE Tn7 FP inh inactive, HTRA1 inh inactive, DDE Tn6 FP inh inactive, ABHD4 inh inactive, BSA TAMRA ctr inactive and TCR-CD3 inh conf 56.
COC[C@H]1CCCN1c1ccc2c(c1)O[C@H]1CCN(C1)S2(=O)=O was read as SIAE inh inactive, DDE Tn7 FP inh inactive, DDE Tn6 FP inh inactive and ABHD4 inh inactive.
`CC1CCN(c2ccc(C(=O)O)cc2NS(=O)(=O)c2ccc(F)cc2)CC1` gave SIAE inh inactive, DDE Tn7 FP inh inactive, DDE Tn6 FP inh inactive and ABHD4 inh inactive.
Screening O=S1(=O)c2c(cccc2N2CCSCC2)Oc2ccccc2CN1Cc1cn(Cc2ccccc2C(F)(F)F)nn1 returned SIAE inh inactive, DDE Tn7 FP inh inactive, DDE Tn6 FP inh inactive and ABHD4 inh inactive.
For O=C(Nc1cccc(S(=O)(=O)NC2=NCCC2)c1)c1cc(-c2ccco2)nc2ccccc12 the results were TCR-CD3 inh 23, SIAE inh inactive, DDE Tn7 FP inh inactive, HTRA1 inh inactive, DDE Tn6 FP inh inactive, ABHD4 inh inactive, BSA TAMRA ctr inactive and TCR-CD3 inh conf 32.
Screening COc1ccc(NC(=O)NNC(=O)c2ccc3ccccc3c2O)c(OC)c1 returned TCR-CD3 inh 42.0, SIAE inh inactive, DDE Tn7 FP inh inactive, HTRA1 inh inactive, DDE Tn6 FP inh inactive, ABHD4 inh inactive, BSA TAMRA ctr inactive and TCR-CD3 inh conf 31.3.
CCc1ccccc1NC(=O)NNC(=O)c1ccc2ccccc2c1O was read as TCR-CD3 inh 26.3, SIAE inh inactive, DDE Tn7 FP inh inactive, HTRA1 inh inactive, DDE Tn6 FP inh inactive, ABHD4 inh inactive, BSA TAMRA ctr inactive and TCR-CD3 inh conf 21.8.
Cc1nnc(NC(=O)c2cc(-c3ccco3)nc3ccccc23)s1 was read as TCR-CD3 inh 19, SIAE inh inactive, DDE Tn7 FP inh inactive, HTRA1 inh inactive, DDE Tn6 FP inh inactive, ABHD4 inh inactive, BSA TAMRA ctr inactive and TCR-CD3 inh conf 20.
COC(=O)[C@]12C[C@H](CC(=O)NCc3ccc(C)o3)C(=O)N(Cc3ccc4c(c3)OCO4)C1=C[C@H](C(C)(C)C)O[C@@H]2C was read as TCR-CD3 inh inactive, SIAE inh inactive, DDE Tn7 FP inh inactive, DDE Tn6 FP inh inactive and ABHD4 inh inactive.
Screening C=C(C)c1cccc(C(C)(C)NC(=O)NNC(=O)c2ccccc2O)c1 returned TCR-CD3 inh 31, SIAE inh inactive, DDE Tn7 FP inh inactive, HTRA1 inh inactive, DDE Tn6 FP inh inactive, ABHD4 inh inactive, BSA TAMRA ctr inactive and TCR-CD3 inh conf inactive.
Screening O=C(CCN1C(=O)/C(=C/c2ccc(Cl)cc2)SC1=S)NCCCn1ccnc1 returned TCR-CD3 inh 23.0, SIAE inh inactive, DDE Tn7 FP inh inactive, HTRA1 inh inactive, DDE Tn6 FP inh inactive, ABHD4 inh inactive, BSA TAMRA ctr inactive and TCR-CD3 inh conf 19.8.
CCc1ccccc1NC(=S)NNC(=O)c1ccccc1Cl was read as TCR-CD3 inh inactive, SIAE inh inactive, DDE Tn7 FP inh inactive, HTRA1 inh inactive, DDE Tn6 FP inh inactive and ABHD4 inh inactive.
`Cn1c(NC(=O)c2ccccc2)nc(Cc2ccccc2)c1-c1ccccc1` gave SIAE inh inactive, DDE Tn7 FP inh inactive, DDE Tn6 FP inh inactive and ABHD4 inh inactive.
COc1ccccc1/C=N/N1C(=O)c2cccc3cccc(c23)C1=O was read as TCR-CD3 inh 31.8, SIAE inh inactive, DDE Tn7 FP inh inactive, HTRA1 inh inactive, DDE Tn6 FP inh inactive, ABHD4 inh inactive, BSA TAMRA ctr 32.6 and TCR-CD3 inh conf 19.1.
